Compound activity as filed in PubChem BioAssay.
This is a sample that favours compounds with a hit; in the whole collection about 1.9% have one here.
Rce1 inhib: blocks yeast Ras-converting enzyme; AID 2563; Q03530; yeast membranes, quenched prenylated peptide cleavage fluorescence; 0.27% of 290,000 active; calls only;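 active = fall in fluorescence gain of 50% or more versus controls, with final raw signal at or below 3038400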
NadD block: NadD (S. aureus) enzyme inhibition | purified NadD enzyme, colorimetric absorbance read-out | inhibition, % at 20 µM | 0.78% of 360,000 active | AID 602399; in the data active = inhibition above about 26%
core dimer inh: HCV core protein dimerization inhibition. TR-FRET GST/Flag-core106 dimerization, 1536-well. inhibition, % at 5 µM. 0.33% of 300,000 active;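 active = inhibition above the mean of all tested compounds plus 3 SD, set per screening campaign, cut at about 45% in these data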
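Assay system – GST-tagged and Flag-tagged HCV core protein residues 1-106 · Quantity – core106 proteins, GST 13.5 nM and Flag 17 nM · Benchmarks – unlabelled core106 and no-GST-core106 wells · Read-out basis – percent inhibition of core106 dimerization signal · Detection – time-resolved FRET, ex 340 nm, em 617 and 671 nm · Schedule – 4 h at 22.5 °C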
Tb MetRS inh: Trypanosoma brucei MetRS inhibition; purified T. brucei MetRS, ATP depletion, Kinase-Glo luminescence; inhibition, % at 11.9 µM; 0.4% of 360,000 active; AID 624268;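 active = inhibition above a per-plate cutoff of the control wells' mean inhibition plus 3 SD, cut at about 5.5% in these data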
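Dosing: 11.9 µM single point; system: parasite MetRS enzyme; technique: luminescence of leftover ATP; times: 15 min enzyme-compound preincubation, 2 h reaction, 10 min detection, 25 °C; replicates: each compound tested once; read-out basis: percent inhibition relative to median high and low control wells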
Pemphigus Ab inh: inhibitors of pemphigus antibody binding to human desmoglein-3; P32926; binding (percent of control), % at 10 µM; 0.48% of 310,000 active; AID 588358; DSG3-coupled beads, scFv-anti-DSG3-GFP binding, flow cytometry; stronger effect = lower value;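 active = binding more than 3 SD below its plate's average and above zero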;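 note: hits lower antibody fragment binding to DSG3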
Target sequence (P32926 whole entry, looked up, the tested form may be a part): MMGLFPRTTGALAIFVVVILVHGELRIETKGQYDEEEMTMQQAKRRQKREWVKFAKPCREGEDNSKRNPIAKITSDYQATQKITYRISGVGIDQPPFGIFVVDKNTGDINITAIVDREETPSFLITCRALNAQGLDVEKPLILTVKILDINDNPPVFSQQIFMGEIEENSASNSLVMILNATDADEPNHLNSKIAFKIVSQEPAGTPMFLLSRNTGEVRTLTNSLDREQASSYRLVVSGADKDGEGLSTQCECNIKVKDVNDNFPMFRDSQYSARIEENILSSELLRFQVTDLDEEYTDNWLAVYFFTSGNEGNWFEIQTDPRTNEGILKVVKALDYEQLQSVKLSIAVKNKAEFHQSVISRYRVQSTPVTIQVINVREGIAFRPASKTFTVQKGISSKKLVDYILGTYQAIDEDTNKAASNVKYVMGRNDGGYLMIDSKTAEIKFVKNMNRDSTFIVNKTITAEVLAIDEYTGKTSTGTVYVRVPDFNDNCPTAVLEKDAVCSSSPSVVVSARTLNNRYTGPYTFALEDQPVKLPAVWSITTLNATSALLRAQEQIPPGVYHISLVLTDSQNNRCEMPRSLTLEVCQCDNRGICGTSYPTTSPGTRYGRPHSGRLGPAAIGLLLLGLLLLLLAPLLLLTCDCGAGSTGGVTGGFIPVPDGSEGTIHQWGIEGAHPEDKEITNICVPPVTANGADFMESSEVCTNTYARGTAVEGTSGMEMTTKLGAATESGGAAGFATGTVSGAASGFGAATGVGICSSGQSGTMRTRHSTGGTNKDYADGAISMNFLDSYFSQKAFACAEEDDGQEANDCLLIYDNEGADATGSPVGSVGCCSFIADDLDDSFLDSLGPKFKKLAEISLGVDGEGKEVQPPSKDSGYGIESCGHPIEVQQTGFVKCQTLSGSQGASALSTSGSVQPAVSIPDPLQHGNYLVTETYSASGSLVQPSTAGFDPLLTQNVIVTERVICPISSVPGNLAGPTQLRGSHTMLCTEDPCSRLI
Large screens that a line does not name were inactive.

Cc1nnc2sc(COc3ccccc3)nn2c1=O	none
COc1ccccc1C1=NN(C2=NN=C(N)Cc3ncnn32)C(O)(C(F)(F)F)C1 (configuration not stated)	Rce1 inhib active
O=C(c1ccccc1)[C@@H]1[C@@H]2C(=O)N(c3ccc(F)cc3)C(=O)[C@@H]2C2CCCN21 (some centres not stated)	none
Nc1nc2nn(-c3ccccc3)nc2c(=O)[nH]1	none
O=C(CN1CCC(NC(=O)c2ccc(Br)cc2)CC1)NCc1cccs1	Rce1 inhib active
C=C(C)CSc1nc2sc3c(c2c(=O)n1-c1ccc(OC)cc1)CCN(C)C3	Rce1 inhib active (no result: NadD block, core dimer inh, Tb MetRS inh, Pemphigus Ab inh)
Cc1cccc(NC(=O)c2nc[nH]c2C(=O)Nc2ccccc2F)c1	none (no result: Rce1 inhib, core dimer inh, Pemphigus Ab inh)
Clc1ccc(N2CCN(Cc3ccc(Br)o3)CC2)cc1	none
COc1cc(N)ccc1Nc1c2ccccc2nc2ccccc12	NadD block 35 (no result: Rce1 inhib, core dimer inh, Pemphigus Ab inh)
NC(=S)n1[nH]c(-c2ccc([N+](=O)[O-])cc2)c(N=Nc2cccc(Cl)c2)c1=O	NadD block 93.4 (no result: core dimer inh)
CCN(CC)S(=O)(=O)c1ccc2c3c(cccc13)C(=O)N2	none
C=C(C)CN1C(=O)c2ccccc2C1=O	none
COc1ccc(/C=C(/NC(=O)c2ccccc2)c2nc3ccccc3[nH]2)cc1OC	none
COc1ccc(-c2cc3ccccc3n2CC(O)CN2CCCCC2)cc1 (configuration not stated)	none
O=C(CCC(=O)N(CC(=O)NC1CCCC1)c1ccc(F)cc1)Nc1nccs1	Pemphigus Ab inh 48
Cc1nn(-c2ccccc2)c(C)c1/C=N/NC(=O)c1cc(-c2ccc(Br)s2)[nH]n1	Pemphigus Ab inh 84
COc1ccc(CCNc2nc(-c3sc(N)nc3C)cs2)cc1OC	NadD block 30
CCN(CC)c1ccc(C(=O)c2ccccc2C(=O)O)c(O)c1	Rce1 inhib active
CC1(C)Cc2nc3oc4c(=O)n(CC(=O)Nc5ccc(Cl)cc5)cnc4c3cc2CO1	Pemphigus Ab inh 87.0
COc1cc(OC)cc(C(=O)NC(=S)Nc2cccnc2)c1	none
COc1cc2c(cc1OC)C(C)N(C(=O)[C@@H](NC(=O)c1ccccc1)C(C)C)CC2 (some centres not stated)	none
COc1ccc2c(c1)c(N=NC(N)=S)c(O)n2CC(=O)c1ccccc1	Pemphigus Ab inh 59
CCOC(=O)c1c(C)sc2c1N(C(=O)CN1CCOCC1)c1cc(Cl)ccc1S2	none
O=C(NC1CCCC1)C1CCCN(S(=O)(=O)c2cccc3cccnc23)C1 (configuration not stated)	none
CCn1nc(C)cc1C(=O)NC1CC(C)(C)Cc2c1cnn2-c1cccc(F)c1 (configuration not stated)	Rce1 inhib active (no result: Pemphigus Ab inh)
N=C1/C(=C\c2ccc(-c3cccc(Cl)c3)o2)C(=O)N=C2SC=C(c3ccccc3)N12	NadD block 75
CCn1c(COc2cccc(OC)c2)nnc1SCC(=O)NC1CCCC1	none (no result: core dimer inh)
Cc1ccc(NC(=O)c2cccnc2)cc1C	Pemphigus Ab inh 16
O=S(=O)(c1ccc(S(=O)(=O)N2CCN(C3CCCCC3)CC2)cc1)N1CCCCCC1	none (no result: Rce1 inhib, core dimer inh)
CCc1ccc(NC(=O)C2CC(=O)Nc3ncnn32)cc1 (configuration not stated)	none
COC(C/C=C/[C@@H](O)[C@H](C)OCc1ccccc1)OC	Rce1 inhib active
COc1ccc(-c2cc(C(=O)N/N=C/c3ccc(OC)c(COCC(F)(F)C(F)F)c3)c3ccccc3n2)c(OC)c1	core dimer inh 58
COc1ccc(OC)c(C2CC(=O)N3CN(c4cccc(Cl)c4C)CSC3=C2C#N)c1 (configuration not stated)	NadD block 32
C#CCn1cc(/C=N/Nc2nc3ccccc3[nH]2)c2ccccc21	Tb MetRS inh 9.0
CO[C@@H]1CN(C)C(=O)c2cc(NC(=O)Nc3cc(F)ccc3F)ccc2OC[C@H](C)NC[C@@H]1C	none (no result: Rce1 inhib, NadD block, core dimer inh, Pemphigus Ab inh)
CCC(CC)C(=O)Nc1cccc(S(=O)(=O)c2cccc(NC(=O)C(CC)CC)c2)c1	Pemphigus Ab inh -13
Cc1c(Cl)c([N+](=O)[O-])nn1CC(=O)N1CCCc2ccccc21	Rce1 inhib active
CCOC(=O)[C@@H]1[C@H]2COc3ccc(Br)cc3[C@@H]2N2C(=O)N(c3cccc(Cl)c3)C(=O)[C@]12C	Rce1 inhib active
COc1ccc(C2=NN3C(C2)c2ccccc2OC3c2cccs2)cc1 (configuration not stated)	none
CC(=O)c1ccc(NC(=O)Cn2cnc(S(=O)(=O)N3CCc4ccccc43)c2)cc1	Pemphigus Ab inh 79.2
CC(=O)N1c2ccc([N+](=O)[O-])cc2NC(=O)CC1C (configuration not stated)	Rce1 inhib active
O=C(Nc1cccc2ccccc12)c1ccc(OC(=S)N2CCOCC2)cc1	Rce1 inhib active
COc1ccc2cc[nH]c2c1	none
CCOC(=O)c1c(NC(=S)NCC2CCCO2)sc(C)c1C (configuration not stated)	none
Cc1ccc(NC(=O)Cn2c([N+](=O)[O-])cnc2C)cc1	none
O=Cc1c(NCc2ccc(F)cc2)c2ccccc2[nH]c1=O	none
CC(=O)c1ccc(OCc2cc([N+](=O)[O-])cc3c2OCOC3)cc1	none
CN(CCOc1ccccc1)C(=O)CCc1nc2sc3c(c2c(=O)[nH]1)CCCC3	none
CCCCCCC1CC(C)(/C(C)=N/NC(N)=O)OC1=O (configuration not stated)	none
CC(C)CNC(=O)Nc1ccc(F)c(Cl)c1	Rce1 inhib active
O=C(CSc1nc2ncc(Br)cc2[nH]1)Nc1ccc2c(c1)OCO2	Tb MetRS inh 67
Cc1nc2c(C)cccn2c1/C(O)=C1\C(=O)C(=O)N(CCN(C)C)C1c1ccccc1 (configuration not stated)	none
COc1ccc(OC)c(/C=N/c2oc(-c3ccco3)c(-c3ccco3)c2C#N)c1	Rce1 inhib active
Cc1cccc(-c2cnn(-c3cccc([N+](=O)[O-])c3)c2N)c1	none
Cc1c(NC(=O)c2cc3c(s2)CCCC3)c(=O)n(-c2ccccc2)n1C	none
CCn1cc(C(=O)NCc2ccco2)c(=O)c2cc(F)c(N3CCN(C(=O)c4ccco4)CC3)cc21	core dimer inh 56
O=C(NCc1ccccn1)c1ccc(Cn2c(=S)[nH]c3ccc(Br)cc3c2=O)cc1	none
